According to paper PMC3060938 (Clinical cancer research : an official journal of the …, 2011):
Several values for one entry are separate records, joined by “and”; a condition that tells them apart may be missing. Equal values may be shown once.

What was measured:
[1] = system: NCI 60 human tumor cell line panel; settings: read-out: Mean IC50, no reference given; cited from earlier work
[2] = Phase I dose escalation of weekly IV 17-DMAG: toxicity; type: in vivo, human
In short: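 Weekly 1-h IV infusion, continuous, in 4-week cycles, of drug diluted to 0.1-1.0 mg/mL in 0.9% saline or 5% dextrose. Accelerated titration escalation from 2.5 mg/m2, up to 106 mg/m2. AEs graded by NCI-CTCAE v3.0. DLT assessed over the first 28 days. Cohorts expanded to 6 after DLT. MAD defined as ≥2/6 with DLT; MTD as the prior level with ≤1/6.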

HSP90 [3] = experiment: Western blotting of HSP72, CDK4 and ERBB2 in paired tumor biopsies; type: in vivo, human
In short: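 Tumour biopsies were taken before and 24 h after the first weekly 1-h IV dose, snap frozen and stored at −80 °C; five paired biopsies per cohort were planned. Lysates were western blotted for HSP72, CDK4 and ERBB2, with GAPDH loading control and HT29 positive control. Each band was scored 0-5 against pre-treatment; a one-point change counted. Signature: HSP72 induction plus CDK4 and/or ERBB2 depletion. Two blinded assessors verified results.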

HSP72 = HSP72 in PBMC and plasma by ELISA; type: in vivo, human
In short: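 Human patients with advanced solid tumours received a weekly 1-h IV infusion of the test compound, given at 0.1-1.0 mg/mL in 0.9% saline or 5% dextrose. Blood was drawn pre-dose and 24 h post-dose. PBMC were Ficoll-Hypaque separated and stored at −80 °C. HSP72 was measured in PBMC (fmole/μg protein) and plasma (fmole/ml). Each cohort's mean change was compared with the first cohort's by one-tailed t-test (p ≤ 0.05).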

advanced solid tumors = experiment: Tumor response; type: in vivo, human
[4] = Plasma pharmacokinetics of 17-DMAG by HPLC-MS, non-compartmental analysis; type: in vivo, human
In short: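 Sampled in course 1: pre-dose, at 30 and 60 min into the 1-h infusion, then 5 min to 96 h after infusion end. Heparinised blood held on ice, spun 252g for 5 min at 4°C, plasma kept at −80°C. Drug measured by validated HPLC-MS. Non-compartmental analysis with constant infusion input. Dose proportionality of AUC and Cmax assessed by linear regression.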

HSP90 [5] = experiment: Western blotting of HSP72, CDK4 and LCK in patients' PBMC; type: in vivo, human
In short: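 Blood drawn pre-dose, at end of infusion and 1, 8, 24, 48 and 96 h post-dose, plus 24 h after the fifth weekly infusion. PBMC isolated by Ficoll-Hypaque and stored at −80°C. Lysates blotted for HSP72, CDK4 and LCK, with GAPDH as loading control. Each time-point visually compared with pre-treatment and scored 0-5 against a positive control.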

CO[C@H]1/C=C\C=C(/C)C(=O)NC2=CC(=O)C(NCCN(C)C)=C(C[C@@H](C)C[C@H](OC)[C@H](O)[C@@H](C)/C=C(\C)[C@@H]1OC(N)=O)C2=O [17-DMAG, 17-dimethylaminoethylamino-17-demethoxygeldanamycin]
IC50 [1]: 63 nM
Treatment related death ([2]; 106mg/m^2): one treatment related death
Patients with dose limiting toxicity (DLT) ([2]; 106 mg/m^2 weekly IV): 2/4
ALP (hepatic), adverse events related to 17-DMAG ([2]; Grade 1): 2
ALT (hepatic), adverse events related to 17-DMAG ([2]; Grade 1): 2
AST (hepatic), adverse events related to 17-DMAG ([2]; Grade 1): 4
Alopecia, adverse events related to 17-DMAG ([2]; Grade 1): 2
Anorexia, adverse events related to 17-DMAG ([2]; Grade 1): 1
Blurred vision, adverse events related to 17-DMAG ([2]; Grade 1): 2
Dehydration, adverse events related to 17-DMAG ([2]; Grade 1): 1
Depression, adverse events related to 17-DMAG ([2]; Grade 1): 1
Diarrhea, adverse events related to 17-DMAG ([2]; Grade 1): 5
Dizziness, adverse events related to 17-DMAG ([2]; Grade 1): 1
Dry eye, adverse events related to 17-DMAG ([2]; Grade 1): 1
Dry mouth, adverse events related to 17-DMAG ([2]; Grade 1): 3
Eosinophilia, adverse events related to 17-DMAG ([2]; Grade 1): 1
Fever, adverse events related to 17-DMAG ([2]; Grade 1): 2
Hand foot syndrome, adverse events related to 17-DMAG ([2]; Grade 1): 1
Heartburn, adverse events related to 17-DMAG ([2]; Grade 1): 1
High protein, adverse events related to 17-DMAG ([2]; Grade 1): 1
Hypergylcaemia, adverse events related to 17-DMAG ([2]; Grade 1): 2
Hypertension, adverse events related to 17-DMAG ([2]; Grade 1): 3
Hyperuricaemia, adverse events related to 17-DMAG ([2]; Grade 1): 1
Hypocalcaemia, adverse events related to 17-DMAG ([2]; Grade 1): 1
Hypokalaemia, adverse events related to 17-DMAG ([2]; Grade 1): 2
Hyponatraemia, adverse events related to 17-DMAG ([2]; Grade 1): 3
Limb edema, adverse events related to 17-DMAG ([2]; Grade 1): 2
Low eosinophils, adverse events related to 17-DMAG ([2]; Grade 1): 1
Low hematocrit, adverse events related to 17-DMAG ([2]; Grade 1): 1
Low red cell count, adverse events related to 17-DMAG ([2]; Grade 1): 1
Low urea, adverse events related to 17-DMAG ([2]; Grade 1): 1
Lymphopenia, adverse events related to 17-DMAG ([2]; Grade 1): 2
Muscle spasm, adverse events related to 17-DMAG ([2]; Grade 1): 1
Nausea, adverse events related to 17-DMAG ([2]; Grade 1): 5
Neuropathy, adverse events related to 17-DMAG ([2]; Grade 1): 1
Nightmares, adverse events related to 17-DMAG ([2]; Grade 1): 1
Ocular surface disease, adverse events related to 17-DMAG ([2]; Grade 1): 2
Oliguria, adverse events related to 17-DMAG ([2]; Grade 1): 1
Pain, Abdomen, adverse events related to 17-DMAG ([2]; Grade 1): 1
Pain, Headache, adverse events related to 17-DMAG ([2]; Grade 1): 1
Pain, Joint, adverse events related to 17-DMAG ([2]; Grade 1): 5
Pain, Limb, adverse events related to 17-DMAG ([2]; Grade 1): 1
Pain, Myalgia, adverse events related to 17-DMAG ([2]; Grade 1): 2
Proteinuria, adverse events related to 17-DMAG ([2]; Grade 1): 3
Raised CK, adverse events related to 17-DMAG ([2]; Grade 1): 1
Raised amylase, adverse events related to 17-DMAG ([2]; Grade 1): 1
Raised bilirubin (hepatic), adverse events related to 17-DMAG ([2]; Grade 1): 1
Raised leucocytes, adverse events related to 17-DMAG ([2]; Grade 1): 1
Raised neutrophils, adverse events related to 17-DMAG ([2]; Grade 1): 2
Rash, adverse events related to 17-DMAG ([2]; Grade 1): 1
Sinus tachycardia, adverse events related to 17-DMAG ([2]; Grade 1): 1
Thrombocytopenia, adverse events related to 17-DMAG ([2]; Grade 1): 3
Vivid dreams, adverse events related to 17-DMAG ([2]; Grade 1): 1
Voice change, adverse events related to 17-DMAG ([2]; Grade 1): 1
Vomiting, adverse events related to 17-DMAG ([2]; Grade 1): 2
Weight loss, adverse events related to 17-DMAG ([2]; Grade 1): 1
ALP (hepatic), adverse events related to 17-DMAG ([2]; Grade 2): 1
ALT (hepatic), adverse events related to 17-DMAG ([2]; Grade 2): 1
Anorexia, adverse events related to 17-DMAG ([2]; Grade 2): 1
Blurred vision, adverse events related to 17-DMAG ([2]; Grade 2): 2
Diarrhea, adverse events related to 17-DMAG ([2]; Grade 2): 1
Dry eye, adverse events related to 17-DMAG ([2]; Grade 2): 2
Eye (herpes simplex), adverse events related to 17-DMAG ([2]; Grade 2): 1
Fatigue, adverse events related to 17-DMAG ([2]; Grade 2): 2
Fever, adverse events related to 17-DMAG ([2]; Grade 2): 1
Keratitis, adverse events related to 17-DMAG ([2]; Grade 2): 2
Nausea, adverse events related to 17-DMAG ([2]; Grade 2): 1
Pain, Joint, adverse events related to 17-DMAG ([2]; Grade 2): 2
Vomiting, adverse events related to 17-DMAG ([2]; Grade 2): 4
ALT (hepatic), adverse events related to 17-DMAG ([2]; Grade 3): 1
AST (hepatic), adverse events related to 17-DMAG ([2]; Grade 3): 1
Acidosis, adverse events related to 17-DMAG ([2]; Grade 3): 1
Creatinine, adverse events related to 17-DMAG ([2]; Grade 3): 1
Dehydration, adverse events related to 17-DMAG ([2]; Grade 3): 1
Diarrhea, adverse events related to 17-DMAG ([2]; Grade 3): 1
Fatigue, adverse events related to 17-DMAG ([2]; Grade 3): 1
Hyponatraemia, adverse events related to 17-DMAG ([2]; Grade 3): 1
Lymphopenia, adverse events related to 17-DMAG ([2]; Grade 3): 1
Thrombocytopenia, adverse events related to 17-DMAG ([2]; Grade 3): 1
γGT (hepatic), adverse events related to 17-DMAG ([2]; Grade 3): 1
AST (hepatic), adverse events related to 17-DMAG ([2]; Grade 4): 1
Hypotension, adverse events related to 17-DMAG ([2]; Grade 4): 1
Renal failure, adverse events related to 17-DMAG ([2]; Grade 5): 1
Tolerability ([2]; doses ≤ 80mg/m^2): well tolerated
Maximum tolerated dose (MTD) ([2]; weekly IV, patients with advanced solid tumors): 80 mg/m^2
Recommended Phase II dose ([2]; weekly, IV): 80 mg/m^2
HSP90 inhibition in tumor (HSP90 [3]; 106 mg/m^2, single set of samples): confirmed
Patients with HSP90 inhibition detected in tumor (HSP90 [3]; 24 hrs after 80mg/m^2): 3/5
Tumors with HSP72 induced (HSP90 [3]; 24 hrs after 80mg/m^2): 4/5
Tumors with client protein depletion (CDK4 or ERBB2) (HSP90 [3]; 24 hrs after 80mg/m^2): 3/5
Mean plasma HSP72 change between dose levels (HSP72; 24 hours after 17-DMAG, compared with first dose cohort): did not differ
Dose at which HSP72 induction was detected in PBMC (HSP72; ELISA (DELFIA), 24 hours after 17-DMAG): ≥ 20 mg/m^2
Mean HSP72 plasma level post 17-DMAG (HSP72; all other patients (without DLT)): 86 ± 140 fmol/mL
Highest HSP72 plasma levels post 17-DMAG (HSP72; the 2 patients with DLT (106 mg/m^2), individual values): 1250 fmol/mL and 5610 fmol/mL
Time on treatment before PD (advanced solid tumors; patient with CRPC and complete response, 5mg/m^2 escalated to 20mg/m^2): 124 weeks
Best tumor response (advanced solid tumors; patient with CRPC, 5mg/m^2 escalated to 20mg/m^2, confirmed by CT and PSA): complete response
Time on study with stable disease (advanced solid tumors; patient with CRPC, 20mg/m^2): 59 weeks
Time on study with stable disease (advanced solid tumors; patient with chondrosarcoma, 5mg/m^2 escalated to 20mg/m^2): 28 weeks
Time on study with stable disease (advanced solid tumors; patient with clear cell renal cancer, 80mg/m^2): 76 weeks
Time on treatment before PD (advanced solid tumors; patient with metastatic melanoma and partial response, 40mg/m^2): 159 weeks
Best tumor response (advanced solid tumors; patient with metastatic melanoma, 40mg/m^2): partial response
Patients with progressive disease (PD) (advanced solid tumors; twenty patients evaluable, all dose levels): Nine
Half life ([4]; dose 40.0 mg/m^2, 1 hr IV infusion, 3 patients): 21.5 ± 4.3 (19.7) hr
Half life ([4]; dose 80.0 mg/m^2, 1 hr IV infusion, 8 patients): 27.8 ± 7.1 (25.4) hr
Cmax ([4]; human, intravenous, 80 mg/m2): 2680 nM
Vd ([4]; human, intravenous, 80 mg/m2): 385 L
clearance ([4]; human, intravenous, 80 mg/m2): 315 mL/min
AUC ([4]; human, iv, 2.5 mg/m^2): 0.581 ± 0.236 µM·h
Cmax ([4]; human, iv, 2.5 mg/m^2): 64.1 ± 19.7 nM
clearance ([4]; human, iv, 2.5 mg/m^2): 218 mL/min
half-life ([4]; human, iv, 2.5 mg/m^2): 25.2 ± 12.9 h
AUC ([4]; human, iv, 5 mg/m^2): 0.864 ± 0.651 µM·h
Cmax ([4]; human, iv, 5 mg/m^2): 85.4 ± 55.2 nM
clearance ([4]; human, iv, 5 mg/m^2): 858 mL/min
half-life ([4]; human, iv, 5 mg/m^2): 18.4 ± 7.5 h
AUC ([4]; human, iv, 20 mg/m^2): 3.73 ± 2.04 µM·h
Cmax ([4]; human, iv, 20 mg/m^2): 480 ± 176 nM
clearance ([4]; human, iv, 20 mg/m^2): 345 mL/min
half-life ([4]; human, iv, 20 mg/m^2): 28.7 ± 14.2 h
AUC ([4]; human, iv, 40 mg/m^2): 6.51 ± 3.22 µM·h
Cmax ([4]; human, iv, 40 mg/m^2): 957 ± 248 nM
clearance ([4]; human, iv, 40 mg/m^2): 322 mL/min
AUC ([4]; human, iv, 80 mg/m^2): 12.7 ± 2.87 µM·h
Cmax ([4]; human, iv, 80 mg/m^2): 2680 ± 1320 nM
clearance ([4]; human, iv, 80 mg/m^2): 315 mL/min
AUC ([4]; human, iv, 106 mg/m^2): 32.3 ± 16.3 µM·h
Cmax ([4]; human, iv, 106 mg/m^2): 3750 ± 1370 nM
clearance ([4]; human, iv, 106 mg/m^2): 213 mL/min
half-life ([4]; human, iv, 106 mg/m^2): 24.7 ± 1.8 h
Dose at which transient HSP72 induction (< 24 hours) was detected in PBMCs (HSP90 [5]): ≥ 5 mg/m^2
Dose at which CDK4 depletion was demonstrated in PBMC (HSP90 [5]; some patients): ≥ 80 mg/m^2
